From ChEMBL document CHEMBL1152785, “Synthesis and biological evaluation of a series of novel inhibitor of Nek2/Hec1 analogues” (J Med Chem, 2009) come the findings set out here.

For one assay, the system named is MDA-MB-231. Description: Cytotoxicity against human MDA-MB-231 cells after 4 days XTT assay. Particulars: MDA-MB-231, 96 h. The format is functional, cell-based. A digest of the protocol: (§1)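 XTT assay with four-day drug treatment. Cells were plated one day before dosing and drug was added on day 2. XTT was read on day 5 after drug addition by absorbance at 595 nm. Absorbance was converted to percent survival against mock-treated cells to give dose-dependent cytotoxicity. Triplicate sets. HeLa, MDA-MB231 and MDA-MB468 were maintained in DMEM with 10% FBS.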
(In general: Tetrazolium dyes change colour on reduction, which living cells bring about.)

In the next assay the test system is MDA-MB-468. Description: Cytotoxicity against human MDA-MB-468 cells after 4 days by XTT assay. The format is functional, cell-based. Particulars: MDA-MB-468, 96 h. In a few lines: as §1
Assay [1] has as its system HeLa. Put plainly: Cytotoxicity against human HeLa cells after 4 days by XTT assay. The format is functional, cell-based. Particulars: 96 h. In a few lines: as §1
For a further assay, the system named is K562. Description: Cytotoxicity against human K562 cells after 4 days by XTT assay. Particulars: K562, 96 h. The format is functional, cell-based.
Assay [2] addresses T1, Kinetochore protein NDC80 homolog (Homo sapiens) (UniProt O14777).
T1 sequence (whole entry): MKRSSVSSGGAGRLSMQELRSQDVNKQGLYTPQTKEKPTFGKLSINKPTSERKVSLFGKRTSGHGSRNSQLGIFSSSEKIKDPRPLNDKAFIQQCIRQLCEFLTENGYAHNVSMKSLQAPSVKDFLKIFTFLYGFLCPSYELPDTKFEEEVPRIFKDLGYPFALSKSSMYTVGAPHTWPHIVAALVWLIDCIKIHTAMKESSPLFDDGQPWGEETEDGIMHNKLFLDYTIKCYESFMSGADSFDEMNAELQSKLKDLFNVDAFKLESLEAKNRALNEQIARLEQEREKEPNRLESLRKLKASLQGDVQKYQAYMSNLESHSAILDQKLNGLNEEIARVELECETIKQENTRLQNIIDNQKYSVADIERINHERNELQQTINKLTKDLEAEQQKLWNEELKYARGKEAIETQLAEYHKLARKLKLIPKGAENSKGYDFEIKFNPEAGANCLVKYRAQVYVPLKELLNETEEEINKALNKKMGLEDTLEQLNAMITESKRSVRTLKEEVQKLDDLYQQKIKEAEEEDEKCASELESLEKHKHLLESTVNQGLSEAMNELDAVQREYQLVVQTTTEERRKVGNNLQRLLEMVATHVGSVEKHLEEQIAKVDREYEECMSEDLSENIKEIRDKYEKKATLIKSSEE
Put plainly: Binding affinity to Hec1 in human HeLa cell extract by affinity pulldown assay. The format is cell-free. In a few lines: (§2)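 Compounds were conjugated to affi-gel matrix. HeLa cell extract was incubated with control or compound-conjugated matrices and the precipitates were washed thoroughly. Bound proteins were resolved by SDS-PAGE and Western blotted for Hec1 and Nek2. Whole cell extract served as input, in duplicates.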

Assay [3] concerns the target T2, Serine/threonine-protein kinase Nek2 (Homo sapiens) (UniProt P51955).
T2 sequence (whole entry): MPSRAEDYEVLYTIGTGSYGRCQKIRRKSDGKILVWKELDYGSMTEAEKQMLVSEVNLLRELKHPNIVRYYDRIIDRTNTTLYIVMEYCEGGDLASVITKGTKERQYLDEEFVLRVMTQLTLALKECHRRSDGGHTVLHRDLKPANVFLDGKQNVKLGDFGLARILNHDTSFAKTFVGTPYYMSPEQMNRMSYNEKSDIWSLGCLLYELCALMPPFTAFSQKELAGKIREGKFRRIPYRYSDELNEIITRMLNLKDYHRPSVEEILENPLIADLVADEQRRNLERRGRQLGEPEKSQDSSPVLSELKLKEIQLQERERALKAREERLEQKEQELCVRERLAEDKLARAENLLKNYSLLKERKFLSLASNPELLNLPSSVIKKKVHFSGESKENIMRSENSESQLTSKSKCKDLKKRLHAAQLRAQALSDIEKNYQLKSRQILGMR
Description: Binding affinity to NeK2 in human HeLa cell extract by affinity pulldown assay. The format is cell-free. A digest of the protocol: as §2

The test system of assay [4] is HeLa. Description: Anticancer activity against human HeLa cells assessed as reduction of Nek2 level at 6.25 uM by Western blot assay. The format is functional, cell-based. A digest of the protocol:
(§3)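 HeLa cells in DMEM with 10% FBS were treated with compound at 6.25 μM and harvested at various time points. Extracts were run on SDS-PAGE and Western blotted for Nek2 and Hec1, with p84 (nuclear matrix protein) as loading control. Nek2 level was followed over time after treatment.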
For orientation: In western blotting, separated proteins are transferred to a membrane and probed.

In assay [5] the test system is HeLa. Description: Anticancer activity against human HeLa cells assessed as reduction of Nek2 level at 6.25 uM after 8 to 11 hrs by Western blot assay. The format is functional. Details: scale not given: the % may be the effect or the level left. In a few lines: as §3
Assay [6] has as its target T1, Kinetochore protein NDC80 homolog (Homo sapiens). Description: Inhibition of Hec1/Nek2 complex in human Hela cells assessed as mitotic abnormality with multipolar spindle configuration at 3.75 uM after 24 hrs by immuno-fluorescent staining. The format is cell-based. In a few lines: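 HeLa cells were treated with compound at 3.75 μM or buffer mock for 24 h. Cells were immunostained for α-tubulin and γ-tubulin with DAPI for DNA. Mitotic cells were examined for spindle pole number, i.e. multipolar spindles.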

For assay [7], the system named is HeLa. Put plainly: Anticancer activity against human HeLa cells expressing H2B-GFP assessed as increase in rate of chromosome misalignment at 2.5 uM after 24 hrs. The format is functional, cell-based. In a few lines:
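HeLa cells expressing the chromosome marker H2B-GFP were treated with compound at 2.5 μM. The incidence of metaphase chromosome alignment was scored. Triplicate sets were measured to give averages and deviations.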

For assay [8], the system named is HeLa. Description: Induction of apoptosis in human HeLa cells assessed as morphological changes with membrane bubbling at 2.5 uM. The format is functional, cell-based. A digest of the protocol:
(§4)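 HeLa cells were treated with compound at 2.5 μM, with buffer as mock control. Phase contrast images were taken at various time points to assess dying-cell morphology such as membrane bubbling. Cell cycle profiling was done by FACS at 72 h.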

For assay [9], the system named is HeLa. Description: Cell cycle arrest in human HeLa cells assessed as accumulation at subG1 phase at 2.5 uM after 72 hrs by FACS analysis. The format is functional. A digest of the protocol:
as §4

For assay [10], the target named is T1, Kinetochore protein NDC80 homolog (Homo sapiens). Put plainly: Inhibition of Hec1/Nek2 complex in human Hela cells assessed as mitotic abnormality with multipolar spindle configuration at 3.75 uM after 24 hrs by immuno-fluorescent staining.
The test system of assay [11] is HeLa. Put plainly: Anticancer activity against human HeLa cells assessed as reduction of Nek2 level at 25 uM by Western blot assay. The format is functional, cell-based.
Assay [12] deals with HeLa. Description: Anticancer activity against human HeLa cells assessed as reduction of Nek2 level at 25 uM after 8 to 11 hrs by Western blot assay. The format is functional, cell-based.
For assay [13], the target named is T1, Kinetochore protein NDC80 homolog (Homo sapiens). Put plainly: Inhibition of Hec1/Nek2 complex in human Hela cells assessed as mitotic abnormality with multipolar spindle configuration at 25 uM after 24 hrs by immuno-fluorescent staining. The format is cell-based.

Each structure is given as a SMILES string. Calls of active or inactive are those of the source. No cut-off for these calls is given here.

Turning to `Cc1cc(C)c(-c2csc(NC(=O)c3ccccc3)n2)c(C)c1`, the IC50 with MDA-MB-231 came out at 1.7 µM; in the assay on MDA-MB-468 it was 2.1 µM; with HeLa [1], 2.4 µM; in the assay on K562, 2.5 µM. Moreover, the result (in assay [2]; in the assay with HeLa [4]; in assay [6]; with HeLa [7]; in the assay with HeLa [8]; in assay [10]) was Active. The result in [3] was inactive. The Activity with HeLa [5] is 50%; with HeLa [9] it was 19.9%.

With `Cc1ccc(-c2csc(NC(=O)c3ccccc3)n2)c(C)c1`, the IC50 was determined as 8.6 µM with MDA-MB-231, 10.5 µM in the assay with MDA-MB-468, 8.8 µM with HeLa [1] and 11.7 µM with K562. For the same compound, the outcome (in the assay with HeLa [11]; in the assay on HeLa [12]; in assay [13]) was Active.

As to `Cc1cc(C)c(-c2csc(NC(=O)N3CCOCC3)n2)c(C)c1`, the IC50 with MDA-MB-231 turned out to be 1.6 µM; in the assay with MDA-MB-468, 4.2 µM; in the assay on HeLa [1], 2.5 µM; in the assay with K562 it was 3.8 µM. In [3], the outcome was inactive. The result (in the assay on HeLa [4]; in assay [6]; in the assay with HeLa [7]; in the assay with HeLa [8]; in assay [10]) was Active. Moreover, the Activity turned out to be 50% in the assay on HeLa [5] and 20.1% with HeLa [9].

As a reminder, the IC50 is the concentration needed to halve the response being measured.
